From ChEMBL document CHEMBL3352138, “Synthesis of novel 1,2,4-triazoles, triazolothiadiazines and triazolothiadiazoles as potential anticancer agents” (Eur J Med Chem, 2014)

Experiments:
Type in all cases: functional, cell-based
HepG2 = experiment: Cytotoxicity against human HepG2 cells after 24 hrs by SRB assay; conditions: HepG2, 24 h
In short: (§1)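 Monolayer cultures kept in RPMI-1640 with 5% heat-inactivated FBS, 2 mM glutamine, penicillin 100 U/mL and streptomycin, at 37 °C in humidified 5% CO₂. Exponentially growing cells were obtained by plating 1.5×10^5 cells/mL and incubating 24 h before treatment. Vehicle controls received DMSO at 0.5%, the maximum used in each assay.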

NUGC = experiment: Cytotoxicity against human NUGC cells after 24 hrs by SRB assay; in short: as §1
[1] = Cytotoxicity against human HA22T cells after 24 hrs by SRB assay; in short: as §1
[2] = Cytotoxicity against human MCF cells after 24 hrs by SRB assay; in short: as §1
[3] = Cytotoxicity against human DLD1 cells after 24 hrs by SRB assay; conditions: DLD-1, 24 h; in short: as §1
[4] = Cytotoxicity against human HONE1 cells after 24 hrs by SRB assay; conditions: HONE1, 24 h; in short: as §1
[5] = Cytotoxicity against human WI38 cells after 24 hrs by SRB assay; conditions: WI-38, 24 h
In short: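 Normal fibroblasts were grown as monolayer in RPMI-1640 with 5% heat-inactivated FBS, 2 mM glutamine, penicillin 100 U/mL and streptomycin, at 37 °C in humidified 5% CO₂. Untreated control cells were exposed to the maximum DMSO vehicle concentration (0.5%) used in each assay.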

| Structure (SMILES) | IC50 (HepG2) [nM] | IC50 (NUGC) [nM] | IC50 [1] [nM] | IC50 [2] [nM] | IC50 [3] [nM] | IC50 [4] [nM] | IC50 [5] [nM] |
| --- | --- | --- | --- | --- | --- | --- | --- |
| O=C(Nn1c(S)nnc1-c1ccncc1)c1ccc([N+](=O)[O-])cc1 | 89 | 360 | 1110 | 1090 | 266 | 2280 |  |
| c1ccc(-c2nn3c(-c4ccncc4)nnc3s2)cc1 | 1360 | 1280 | 1260 | 1540 | 3360 | 2430 |  |
| N#CN=C(NCCCCCCOc1ccc(Cl)cc1)Nc1ccncc1 [CHS-828] |  |  |  | 18 |  | 15 |  |
| Cc1ccc(NC(=S)Nn2c(S)nnc2-c2ccncc2)cc1 | 1230 | 2770 | 2380 | 2170 | 2150 | 1290 |  |
| Clc1ccc(Nc2nn3c(-c4ccncc4)nnc3s2)cc1 | 1980 | 1290 | 3070 | 1260 | 3260 | 2260 |  |
| Brc1ccc(C2=Nn3c(nnc3-c3ccncc3)SC2)cc1 | 2290 | 2490 | 2060 | 2270 | 2380 | 1780 |  |
| COc1ccc(Nc2nn3c(-c4ccncc4)nnc3s2)cc1 | 333 | 56 | 282 | 215 | 128 | 2220 |  |
| S=C(Nc1ccc(Cl)cc1)Nn1c(S)nnc1-c1ccncc1 | 2020 | 2120 | 2010 | 3230 | 2250 | 1220 | 2190 |
| Brc1ccc(Nc2nn3c(-c4ccncc4)nnc3s2)cc1 | 128 | 136 | 782 | 229 | 320 | 2220 |  |
| Clc1ccc(-c2nn3c(-c4ccncc4)nnc3s2)c(Cl)c1 | 2260 | 2160 | 3070 | 3220 | 1190 | 1170 |  |
| c1ccc(C2=Nn3c(nnc3-c3ccncc3)SC2)cc1 | 469 | 59 | 122 | 80 | 2350 | 110 |  |
| Cc1nn2c(-c3ccncc3)nnc2s1 | 2740 | 2190 | 1720 | 219 | 3280 | 1080 | 650 |
| CC(=O)Nn1c(S)nnc1-c1ccncc1 | 53 | 44 | 166 | 2100 | 42 | 1180 |  |
| COc1ccc(NC(=S)Nn2c(S)nnc2-c2ccncc2)cc1 | 1300 | 1820 | 2370 | 1670 | 2290 | 2270 |  |
| S=C(Nc1ccc(Br)cc1)Nn1c(S)nnc1-c1ccncc1 | 2780 | 3290 | 3200 | 1590 | 3270 | 1680 | 1290 |
| Cc1ccc(Nc2nn3c(-c4ccncc4)nnc3s2)cc1 | 312 | 540 | 277 | 120 | 1380 | 3280 | 480 |
| Clc1ccc(-c2nn3c(-c4ccncc4)nnc3s2)cc1 | 1230 | 25 | 120 | 1620 | 49 | 488 |  |
| Clc1ccccc1-c1nn2c(-c3ccncc3)nnc2s1 | 1330 | 3220 | 1260 | 2180 | 2660 | 1170 |  |
